What all share (format): functional
For assay [1], the system named is Nakaseomyces glabratus. Description: Antifungal activity against Candida glabrata 20/I after 24 hrs by microdilution method. In a few lines: (§1)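 Yeasts held on Sabouraud dextrose agar. MIC by NCCLS M27-A broth microdilution in RPMI 1640 with L-glutamine, buffered with 0.165 M MOPS to pH 7.0. Compounds in DMSO (≤2% final), twofold dilutions 500–0.48. Final inoculum 5 × 10³ ± 0.2 cfu mL⁻¹. Incubated at 35 °C; absorbance at 540 nm read at 24 and 48 h. MIC is 80% growth inhibition versus control; run twice in duplicate.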
For orientation: In broth dilution the organism is exposed to a series of concentrations in liquid medium.

Assay [2] relates to Candida albicans. As to the kind of experiment: Antifungal activity against Candida albicans ATCC 44859 after 48 hrs by microdilution method. The note with it: ATCC 44859, 48 h. In a few lines: as §1
For assay [3], the system named is Clavispora lusitaniae. As to the kind of experiment: Antifungal activity against Candida lusitaniae 2446/I after 24 hrs by microdilution method. An outline of the steps: as §1
Assay [4] concerns Candida parapsilosis. Description: Antifungal activity against Candida parapsilosis ATCC 22019 after 24 hrs by microdilution method. The note with it: Lodderomyces parapsilosis, ATCC 22019, 24 h. In a few lines: as §1
In assay [5] the test system is Nakaseomyces glabratus. As to the kind of experiment: Antifungal activity against Candida glabrata 20/I after 48 hrs by microdilution method. In a few lines: as §1
The test system of assay [6] is Trichophyton mentagrophytes. Description: Antifungal activity against Trichophyton mentagrophytes 445 after 72 hrs by microdilution method. The conditions noted are these: Trichophyton mentagrophytes, 445, 72 h. In a few lines:
(§2)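 Dermatophyte held on Sabouraud dextrose agar. M27-A microdilution in MOPS-buffered (0.165 M, pH 7.0) RPMI 1640 with L-glutamine. DMSO ≤2% final; twofold dilutions 500–0.48. Inoculum 5 × 10³ ± 0.2 cfu mL⁻¹ final. Incubated at 35 °C; MIC read visually at 72 and 120 h as 80% inhibition of control growth; determined twice in duplicate.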

Assay [7] concerns Candida albicans. Description: Antifungal activity against Candida albicans ATCC 90028 after 48 hrs by microdilution method. The conditions noted are these: ATCC 90028, 48 h. An outline of the steps: as §1
Assay [8] deals with Candida albicans. As to the kind of experiment: Antifungal activity against Candida albicans ATCC 44859 after 24 hrs by microdilution method. The note with it: ATCC 44859, 24 h. In a few lines:
as §1

Assay [9] deals with Trichophyton mentagrophytes. As to the kind of experiment: Antifungal activity against Trichophyton mentagrophytes 445 after 120 hrs by microdilution method. The conditions noted are these: Trichophyton mentagrophytes, 445, 120 h. An outline of the steps:
as §2

Assay [10] deals with Pichia kudriavzevii. Description: Antifungal activity against Candida krusei E28 after 24 hrs by microdilution method. The conditions noted are these: E28, 24 h. An outline of the steps: as §1
Assay [11] has as its system Clavispora lusitaniae. Description: Antifungal activity against Candida lusitaniae 2446/I after 48 hrs by microdilution method. In a few lines: as §1
Assay [12] deals with Pichia kudriavzevii. Description: Antifungal activity against Candida krusei ATCC 6258 after 48 hrs by microdilution method. The conditions noted are these: ATCC 6258, 48 h. In a few lines: as §1
Assay [13] has as its system Aspergillus fumigatus. As to the kind of experiment: Antifungal activity against Aspergillus fumigatus 231 after 48 hrs by microdilution method. The conditions noted are these: Aspergillus fumigatus, 231, 48 h. An outline of the steps: (§3)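 Filamentous strains held on Sabouraud dextrose agar. NCCLS M27-A broth microdilution in RPMI 1640 with L-glutamine and 0.165 M MOPS, pH 7.0. DMSO diluent ≤2% final; twofold dilutions 500–0.48. Inoculum 5 × 10³ ± 0.2 cfu mL⁻¹ final.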

Assay [14] has as its system Pichia kudriavzevii. As to the kind of experiment: Antifungal activity against Candida krusei E28 after 48 hrs by microdilution method. The note with it: E28, 48 h. An outline of the steps:
as §1

Assay [15] deals with Candida albicans. As to the kind of experiment: Antifungal activity against Candida albicans ATCC 90028 after 24 hrs by microdilution method. The note with it: ATCC 90028, 24 h. In a few lines: as §1
The subject of assay [16] is Aspergillus fumigatus. As to the kind of experiment: Antifungal activity against Aspergillus fumigatus 231 after 24 hrs by microdilution method. The note with it: Aspergillus fumigatus, 231, 24 h. In a few lines:
as §3

Assay [17] concerns Candida parapsilosis. As to the kind of experiment: Antifungal activity against Candida parapsilosis ATCC 22019 after 48 hrs by microdilution method. The conditions noted are these: Lodderomyces parapsilosis, ATCC 22019, 48 h. In a few lines:
as §1

Assay [18] concerns Candida tropicalis. As to the kind of experiment: Antifungal activity against Candida tropicalis 156 after 48 hrs by microdilution method. The conditions noted are these: Candida tropicalis, 156, 48 h. An outline of the steps:
as §1

For assay [19], the system named is Lichtheimia corymbifera. As to the kind of experiment: Antifungal activity against Absidia corymbifera 272 after 24 hrs by microdilution method. The conditions noted are these: Lichtheimia corymbifera, 272, 24 h. An outline of the steps: as §3
For assay [20], the system named is Trichosporon beigelii. As to the kind of experiment: Antifungal activity against Trichosporon beigelii 1188 after 48 hrs by microdilution method. The conditions noted are these: Trichosporon beigelii, 1188, 48 h. An outline of the steps:
as §1

The subject of assay [21] is Lichtheimia corymbifera. Description: Antifungal activity against Absidia corymbifera 272 after 48 hrs by microdilution method. The conditions noted are these: Lichtheimia corymbifera, 272, 48 h. An outline of the steps: as §3
The subject of assay [22] is Pichia kudriavzevii. Description: Antifungal activity against Candida krusei ATCC 6258 after 24 hrs by microdilution method. The conditions noted are these: ATCC 6258, 24 h. An outline of the steps:
as §1

Assay [23] concerns Trichosporon beigelii. As to the kind of experiment: Antifungal activity against Trichosporon beigelii 1188 after 24 hrs by microdilution method. The conditions noted are these: Trichosporon beigelii, 1188, 24 h. In a few lines:
as §1

The subject of assay [24] is Candida tropicalis. As to the kind of experiment: Antifungal activity against Candida tropicalis 156 after 24 hrs by microdilution method. The conditions noted are these: Candida tropicalis, 156, 24 h. An outline of the steps: as §1

In brackets after ≈: the same amount, converted by molar mass.

The term MIC80 denotes an inhibitory concentration at the 80% level, which refers to growth in some studies and to a panel of isolates in others. For the compound `O=C1OC(COc2cccc(Br)c2)C=C1c1ccc(Br)cc1` (stereo unspecified), the MIC80 in [1] was 1.95 µM (≈ 0.827 µg/mL); in assay [2], 1.95 µM (≈ 0.827 µg/mL); in [3], 7.81 µM (≈ 3.31 µg/mL); in assay [4], 7.81 µM (≈ 3.31 µg/mL); in assay [5] it was 1.95 µM (≈ 0.827 µg/mL); in assay [6] it was 1.95 µM (≈ 0.827 µg/mL). For the same compound, the MIC80 in assay [7] was found to be 7.81 µM (≈ 3.31 µg/mL); in assay [8], 0.97 µM (≈ 0.411 µg/mL); in assay [9], 1.95 µM (≈ 0.827 µg/mL); in assay [10] it was 7.81 µM (≈ 3.31 µg/mL); in assay [11], 15.6 µM (≈ 6.62 µg/mL); in assay [12] it was 15.6 µM (≈ 6.62 µg/mL). The MIC80 in assay [13] was 15.6 µM (≈ 6.62 µg/mL); in [14], 15.6 µM (≈ 6.62 µg/mL); in assay [15], 3.9 µM (≈ 1.65 µg/mL); in assay [16], 3.9 µM (≈ 1.65 µg/mL); in assay [17], 31.2 µM (≈ 13.3 µg/mL); in [18], 15.6 µM (≈ 6.62 µg/mL). Also, the MIC80 in [19] was 31.2 µM (≈ 13.3 µg/mL); in [20], 62.5 µM (≈ 26.5 µg/mL); in assay [21], 62.5 µM (≈ 26.5 µg/mL); in assay [22], 7.81 µM (≈ 3.31 µg/mL); in assay [23], 7.81 µM (≈ 3.31 µg/mL); in [24] it was 7.81 µM (≈ 3.31 µg/mL).

For the compound `OC(Cn1cncn1)(Cn1cncn1)c1ccc(F)cc1F` [FLUCONAZOLE], the MIC80 is 22 µM (≈ 6.74 µg/mL) in [1]; 2 µM (≈ 0.613 µg/mL) in [2]; 3.3 µM (≈ 1.01 µg/mL) in [3]; 6.5 µM (≈ 1.99 µg/mL) in [4]; greater than 50 µM in assay [5]; 17 µM (≈ 5.21 µg/mL) in [6]. Also, the MIC80 in assay [7] is 3.3 µM (≈ 1.01 µg/mL); in assay [8] it was 1 µM (≈ 0.306 µg/mL); in assay [10], greater than 50 µM; in assay [11], 3.3 µM (≈ 1.01 µg/mL); in [12] it was greater than 50 µM; in assay [13], greater than 50 µM. The MIC80 in [14] is greater than 50 µM; in assay [15], 0.8 µM (≈ 0.245 µg/mL); in assay [16], greater than 50 µM; in assay [17], 13 µM (≈ 3.98 µg/mL); in assay [18] it was 5 µM (≈ 1.53 µg/mL); in assay [19] it was greater than 50 µM. For the same compound, the MIC80 in assay [20] was 9 µM (≈ 2.76 µg/mL); in [21], greater than 50 µM; in assay [22], greater than 50 µM; in assay [23] it was 4 µM (≈ 1.23 µg/mL); in assay [24], 3 µM (≈ 0.919 µg/mL).

On to `C[C@@H]1[C@H](O)[C@@H](C)/C=C/C=C/C=C/C=C/C=C/C=C/C=C/[C@H](O[C@@H]2O[C@H](C)[C@@H](O)[C@H](N)[C@@H]2O)C[C@@H]2O[C@](O)(C[C@@H](O)C[C@@H](O)[C@H](O)CC[C@@H](O)C[C@@H](O)CC(=O)O[C@H]1C)C[C@H](O)[C@H]2C(=O)O` [AMPHOTERICIN B], for which the MIC95 in [1] was found to be 0.03 µM (≈ 0.0277 µg/mL); in assay [2], 0.06 µM (≈ 0.0554 µg/mL); in assay [3], 0.14 µM (≈ 0.129 µg/mL); in [4], 0.03 µM (≈ 0.0277 µg/mL); in assay [5] it was 0.09 µM (≈ 0.0832 µg/mL); in [7] it was 0.14 µM (≈ 0.129 µg/mL). The MIC95 stood at 0.03 µM (≈ 0.0277 µg/mL) in assay [8]; 0.14 µM (≈ 0.129 µg/mL) in assay [10]; 0.27 µM (≈ 0.25 µg/mL) in assay [11]; 0.14 µM (≈ 0.129 µg/mL) in [12]; 0.23 µM (≈ 0.213 µg/mL) in [13]; 0.18 µM (≈ 0.166 µg/mL) in assay [14]. Moreover, the MIC95 was 0.07 µM (≈ 0.0647 µg/mL) in assay [15]; 0.18 µM (≈ 0.166 µg/mL) in assay [16]; 0.14 µM (≈ 0.129 µg/mL) in [17]; 0.11 µM (≈ 0.102 µg/mL) in [18]; 1.8 µM (≈ 1.66 µg/mL) in assay [20]; 2.16 µM (≈ 2 µg/mL) in assay [21]. Besides, the MIC95 in assay [22] amounted to 0.14 µM (≈ 0.129 µg/mL); in assay [24] it was 0.09 µM (≈ 0.0832 µg/mL).

`O=C1OC(COc2ccc(O)cc2)C=C1c1ccc(Br)cc1` (stereo unspecified): the MIC80 in assay [1] was found to be 1.95 µM (≈ 0.704 µg/mL); in assay [2], 1.95 µM (≈ 0.704 µg/mL); in assay [3] it was 3.9 µM (≈ 1.41 µg/mL); in assay [4], 7.81 µM (≈ 2.82 µg/mL); in [5], 1.95 µM (≈ 0.704 µg/mL); in [6] it was 1.95 µM (≈ 0.704 µg/mL). Moreover, the MIC80 in assay [7] was found to be 3.9 µM (≈ 1.41 µg/mL); in assay [8], 0.97 µM (≈ 0.35 µg/mL); in [9] it was 1.95 µM (≈ 0.704 µg/mL); in assay [10] it was 7.81 µM (≈ 2.82 µg/mL); in [11], 7.81 µM (≈ 2.82 µg/mL); in assay [12] it was 15.6 µM (≈ 5.64 µg/mL). In addition, the MIC80 in assay [13] came out at 7.81 µM (≈ 2.82 µg/mL); in [14], 15.6 µM (≈ 5.64 µg/mL); in assay [15] it was 1.95 µM (≈ 0.704 µg/mL); in assay [16] it was 1.95 µM (≈ 0.704 µg/mL); in assay [17] it was 15.6 µM (≈ 5.64 µg/mL); in assay [18] it was 7.81 µM (≈ 2.82 µg/mL). Besides, the MIC80 came out at 15.6 µM (≈ 5.64 µg/mL) in assay [19]; 15.6 µM (≈ 5.64 µg/mL) in assay [20]; 62.5 µM (≈ 22.6 µg/mL) in [21]; 7.81 µM (≈ 2.82 µg/mL) in assay [22]; 7.81 µM (≈ 2.82 µg/mL) in [23]; 7.81 µM (≈ 2.82 µg/mL) in assay [24].

For the origin of these results see ChEMBL document CHEMBL1157589, “Antifungal 3,5-disubstituted furanones: From 5-acyloxymethyl to 5-alkylidene derivatives” (Bioorg Med Chem, 2010).
